Measurements reported in ChEMBL document CHEMBL1221267, “Synthesis, in vitro and in vivo evaluation of 3-arylisoquinolinamines as potent antitumor agents” (Bioorg Med Chem Lett, 2010).

Assays:
PC-3 = assay: Antitumor activity against human PC3 by sulforhodamine B assay; assay type: functional, cell-based
Procedure, shortened: (§1)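 Human tumour lines from ATCC; growth inhibition by sulforhodamine B staining, absorbance read at 530 nm; IC50 taken as the drug concentration inhibiting cell growth by 50%, calculated by curve fitting.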

MDA-MB-231 = assay: Antitumor activity against human MDA-MB-231 by sulforhodamine B assay; assay type: functional, cell-based; procedure, shortened: as §1
PANC-1 = assay: Antitumor activity against human PANC1 by sulforhodamine B assay; assay type: functional, cell-based; procedure, shortened: as §1
HCT-116 [1] = assay: Antitumor activity against human HCT116 by sulforhodamine B assay; assay type: functional, cell-based; procedure, shortened: as §1
OVCAR-3 = assay: Antitumor activity against human OVCAR-3 by sulforhodamine B assay; assay type: functional, cell-based; procedure, shortened: as §1
SK-MEL-28 = assay: Antitumor activity against human SK-MEL-28 by sulforhodamine B assay; assay type: functional, cell-based; procedure, shortened: as §1
CAKI-1 = assay: Antitumor activity against human Caki1 by sulforhodamine B assay; assay type: functional, cell-based; procedure, shortened: as §1
SNB-19 = assay: Antitumor activity against human SNB19 by sulforhodamine B assay; assay type: functional, cell-based; procedure, shortened: as §1
HCT-15 [2] = assay: Antitumor activity against human paclitaxel-resistant HCT15 by sulforhodamine B assay; assay type: functional, cell-based; procedure, shortened: as §1
HCT-116 [3] = assay: Resistant index, ratio of IC50 for paclitacel-resistant human HCT15 cells to IC50 for human HCT116 cells; assay type: functional
Procedure, shortened: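 Index computed as IC50 in HCT-15 divided by IC50 in HCT 116, both from sulforhodamine B growth inhibition with absorbance at 530 nm.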

HCT-15 [4] = assay: Antitumor activity against paclitaxel-resistant human HCT15 cells xenografted in BALB/c mouse assessed as tumor growth inhibition at 10 mg/kg, ip qd thrice a week from day 10 to day 29; assay type: functional; settings: HCT-15, ip, route intraperitoneal
Procedure, shortened: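 Female athymic BALB/c nu/nu mice, six weeks old, received 1 × 10^6 paclitaxel-resistant HCT-15 cells in 0.2 ml RPMI subcutaneously in the right flank. Once tumors were in range, mice were assigned to groups. Dosing was 10 mg/kg/day ip in 5% Cremophor plus 5% ethanol in PBS, three times weekly, days 10–29. Tumor diameters were measured by caliper every 3–5 days. Body weight was monitored.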

HCT-15 [5] = assay: Cell cycle arrest in human HCT15 cells assessed as accumulation at sub-G1 phase at 1 nM after 48 hrs using propidium iodide staining by flow cytometry; assay type: functional
Procedure, shortened: (§2)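 HCT-15 cells plated at about 10^6 per 100-mm dish, grown 24 h, then given fresh medium with compound. Harvested by trypsinization at 24 h and 48 h, fixed in 70% ethanol, stained with 0.2% NP-40, RNase A (30 µg/ml) and propidium iodide (50 µg/ml) in phosphate–citrate buffer pH 7.2. DNA content by flow cytometry, at least 20,000 cells per analysis.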

HCT-15 [6] = assay: Cell cycle arrest in human HCT15 cells assessed as accumulation at G0/G1 phase at 1 nM after 24 hrs using propidium iodide staining by flow cytometry; assay type: functional; procedure, shortened: as §2
HCT-15 [7] = assay: Cell cycle arrest in human HCT15 cells assessed as accumulation at S phase at 1 nM after 24 hrs using propidium iodide staining by flow cytometry; assay type: functional; procedure, shortened: as §2
HCT-15 [8] = assay: Cell cycle arrest in human HCT15 cells assessed as accumulation at G2/M phase at 1 nM after 24 hrs using propidium iodide staining by flow cytometry; assay type: functional; procedure, shortened: as §2
HCT-15 [9] = assay: Cell cycle arrest in human HCT15 cells assessed as accumulation at sub-G1 phase at 1 nM after 24 hrs using propidium iodide staining by flow cytometry; assay type: functional; procedure, shortened: as §2
HCT-15 [10] = assay: Cell cycle arrest in human HCT15 cells assessed as accumulation at G0/G1 phase at 10 nM after 24 hrs using propidium iodide staining by flow cytometry; assay type: functional; procedure, shortened: as §2
HCT-15 [11] = assay: Cell cycle arrest in human HCT15 cells assessed as accumulation at S phase at 10 nM after 24 hrs using propidium iodide staining by flow cytometry; assay type: functional; procedure, shortened: as §2
HCT-15 [12] = assay: Cell cycle arrest in human HCT15 cells assessed as accumulation at G2/M phase at 10 nM after 24 hrs using propidium iodide staining by flow cytometry; assay type: functional; procedure, shortened: as §2
HCT-15 [13] = assay: Cell cycle arrest in human HCT15 cells assessed as accumulation at sub-G1 phase at 10 nM after 24 hrs using propidium iodide staining by flow cytometry; assay type: functional; procedure, shortened: as §2
HCT-15 [14] = assay: Cell cycle arrest in human HCT15 cells assessed as accumulation at G0/G1 phase at 1 nM after 48 hrs using propidium iodide staining by flow cytometry; assay type: functional; procedure, shortened: as §2
HCT-15 [15] = assay: Cell cycle arrest in human HCT15 cells assessed as accumulation at G2/M phase at 1 nM after 48 hrs using propidium iodide staining by flow cytometry; assay type: functional; procedure, shortened: as §2
HCT-15 [16] = assay: Cell cycle arrest in human HCT15 cells assessed as accumulation at G0/G1 phase at 10 nM after 48 hrs using propidium iodide staining by flow cytometry; assay type: functional; procedure, shortened: as §2
HCT-15 [17] = assay: Cell cycle arrest in human HCT15 cells assessed as accumulation at S phase at 10 nM after 48 hrs using propidium iodide staining by flow cytometry; assay type: functional; procedure, shortened: as §2
HCT-15 [18] = assay: Cell cycle arrest in human HCT15 cells assessed as accumulation at G2/M phase at 10 nM after 48 hrs using propidium iodide staining by flow cytometry; assay type: functional; procedure, shortened: as §2
HCT-15 [19] = assay: Cell cycle arrest in human HCT15 cells assessed as accumulation at sub-G1 phase at 10 nM after 48 hrs using propidium iodide staining by flow cytometry; assay type: functional; procedure, shortened: as §2
Mus musculus [20] = assay: Toxicity in BALB/c mouse at 10 mg/kg, ip qd thrice a week from day 10 to day 29; assay type: organism-based; set-up: dose 10 mg/kg, route intraperitoneal; settings: in vivo
Procedure, shortened: (§3)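 Female athymic BALB/c nu/nu mice, six weeks old, carrying subcutaneous right-flank HCT-15 xenografts (1×10^6 cells in 0.2 ml RPMI). Dosed 10 mg/kg/day ip three times weekly, days 10–29, in 5% Cremophor/5% ethanol in PBS; vehicle-only controls. Body weight monitored alongside caliper tumour measurements every 3–5 days.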

Mus musculus [21] = assay: Toxicity in BALB/c mouse assessed as change in body weight at 10 mg/kg, ip qd thrice a week from day 10 to day 29; assay type: organism-based; set-up: dose 10 mg/kg, route intraperitoneal; settings: in vivo; procedure, shortened: as §3

SMILES	IC50 (PC-3)	IC50 (MDA-MB-231)	IC50 (PANC-1)	IC50 (HCT-116 [1])	IC50 (OVCAR-3)	IC50 (SK-MEL-28)	IC50 (CAKI-1)	IC50 (SNB-19)	other results
COc1cc2cc(-c3c(C)cccc3C)nc(N)c2cc1OC	680 nM	250 nM	540 nM	790 nM	160 nM	630 nM	530 nM	420 nM	
COc1ccc(-c2cc3cc(C)ccc3c(N)n2)cc1	2980 nM	930 nM	2270 nM	1360 nM	790 nM	1800 nM	750 nM	2230 nM	
Cc1cccc(-c2cc3ccc(N(C)C)cc3c(N)n2)c1.Cl	24 nM	21 nM	18 nM	23 nM	16 nM	32 nM	23 nM	28 nM	IC50 (HCT-15 [2]): 21 nM; Ratio IC50 (HCT-116 [3]): 0.91
COc1ccc(C)c(-c2cc3ccc(C)cc3c(N)n2)c1	70 nM	30 nM	58 nM	42 nM	42 nM	51 nM	47 nM	52 nM	
COc1cccc(-c2cc3cc(C)ccc3c(N)n2)c1	250 nM	140 nM	310 nM	190 nM	180 nM	340 nM	130 nM	290 nM	
COc1ccccc1-c1cc2cc(C)ccc2c(N)n1	> 3000 nM	440 nM	930 nM	670 nM	490 nM	800 nM	350 nM	1130 nM	
CC(=O)O[C@H]1C(=O)[C@@]2(C)[C@H]([C@H](OC(=O)c3ccccc3)[C@]3(O)C[C@H](OC(=O)[C@H](O)[C@@H](NC(=O)c4ccccc4)c4ccccc4)C(C)=C1C3(C)C)[C@]1(OC(C)=O)CO[C@@H]1C[C@@H]2O [PACLITAXEL]									inhibition in vivo at 10 mg/kg (HCT-15 [4]): 48.8%; Ratio IC50 (HCT-116 [3]): 70
Cc1ccc2cc(-c3ccccc3F)nc(N)c2c1	2760 nM	720 nM	2140 nM	1220 nM	910 nM	1620 nM	590 nM	2200 nM	
Cc1ccc2cc(-c3c(C)cccc3C)nc(N)c2c1	120 nM	51 nM	79 nM	74 nM	75 nM	120 nM	48 nM	120 nM	
Cc1ccc2c(N)nc(-c3ccccc3C)cc2c1	240 nM	150 nM	240 nM	190 nM	150 nM	350 nM	120 nM	260 nM	
COc1cccc(-c2cc3cc(N(C)C)ccc3c(N)n2)c1	190 nM	59 nM	110 nM	64 nM	71 nM	110 nM	68 nM	94 nM	
COc1ccc(-c2cc3ccc(N(C)C)cc3c(N)n2)cc1OC	230 nM	150 nM	190 nM	180 nM	140 nM	330 nM	170 nM	250 nM	
Cc1ccc2c(N)nc(-c3ccccc3F)cc2c1	1840 nM	550 nM	1590 nM	700 nM	570 nM	1070 nM	460 nM	1510 nM	
COc1cc(OC)cc(-c2cc3cc(C)ccc3c(N)n2)c1	430 nM	180 nM	380 nM	240 nM	180 nM	410 nM	160 nM	470 nM	
COc1cc2cc(-c3cccc(C)c3)nc(N)c2cc1OC	2500 nM	790 nM	2270 nM	2320 nM	580 nM	1120 nM	1780 nM	1560 nM	
COc1cc(OC)cc(-c2cc3ccc(N(C)C)cc3c(N)n2)c1	48 nM	27 nM	26 nM	29 nM	25 nM	45 nM	38 nM	57 nM	
COc1cccc(-c2cc3ccc(N(C)C)cc3c(N)n2)c1.Cl	19 nM	21 nM	19 nM	17 nM	14 nM	32 nM	22 nM	32 nM	Activity (HCT-15 [5]): 3.78%; IC50 (HCT-15 [2]): 15 nM; Activity (HCT-15 [6]): 50.78%; Activity (HCT-15 [7]): 29.02%; Activity (HCT-15 [8]): 20.2%; Activity (HCT-15 [9]): 0.9%; Activity (HCT-15 [10]): 62.51%; Activity (HCT-15 [11]): 21.28%; Activity (HCT-15 [12]): 16.21%; Activity (HCT-15 [13]): 19.6%; Activity (HCT-15 [14]): 59.52%; Activity (HCT-15 [15]): 17.2%; Activity (HCT-15 [16]): 68.67%; Activity (HCT-15 [17]): 18.59%; Activity (HCT-15 [18]): 12.74%; Activity (HCT-15 [19]): 24.76%; inhibition in vivo at 10 mg/kg (HCT-15 [4]): 69.2%; Activity (Mus musculus [20]): Non-toxic; Activity (Mus musculus [21]): Non-toxic; Ratio IC50 (HCT-116 [3]): 0.88
Cc1ccc2cc(-c3ccc4c(c3)OCO4)nc(N)c2c1	250 nM	150 nM	370 nM	180 nM	230 nM	420 nM	130 nM	380 nM	
COc1ccccc1-c1cc2ccc(C)cc2c(N)n1	1010 nM	320 nM	680 nM	470 nM	510 nM	670 nM	220 nM	780 nM	
Cc1cccc(-c2cc3ccc(C)cc3c(N)n2)c1	710 nM	210 nM	690 nM	280 nM	290 nM	500 nM	440 nM	530 nM	
